INS-1E ATP HTS = rescue of cytokine-induced death in INS-1E beta cells | INS-1E cytokine-induced death, ATP luminescence, 48 h; normalised: neutral wells 0, positive control 100 | protection from cytokine-induced ATP loss, % at 10 µM | 20,000 compounds, 0.1% hits;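 active = mean replicate protection from cytokine-induced ATP loss at least 50% and at least 75% of replicates each reaching 50%; inconclusive = meets only one of the two criteria, mean or replicate share; inactive = fails both the mean and replicate share criteria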
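Assay system: INS-1E rat insulinoma cells. Amount: 8000 cells per well. Medium: phenol-red-free RPMI with 5% fetal bovine serum. Reagent: IL-1β, TNF-α and IFN-γ cytokine mix. Doses: one compound concentration, pin transfer. Schedule: 48 h co-treatment, 10 min post-lysis read. Detection: CellTiter-Glo luminescence measuring cellular ATP.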
A1 apoptosis 2 = compounds inhibiting A1, read as caspase activation | AID 2465 | caspase activation, % (concentration not given with the values) | MEF A1-2A-BIM cells, caspase-Glo luminescence, 3 h; percent of clofoctol response, DMSO zero | 24,000 tested, under 10 active; in the data active = caspase activation above about 5.9%; inconclusive = no clear call, values can overlap the other calls; inactive = below about 2.2%
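Material: A1-2A-BIM-expressing MEF cells. Buffer or medium: RPMI-1640 plus 10% FBS. Incubation: cells settled overnight, compound exposure 3 h at 37 °C, 5% CO2. Signal: Caspase-Glo 3/7 luminescence, 1 h at room temperature.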
T cruzi intra = intracellular Trypanosoma cruzi inhibition | intracellular Trypanosoma cruzi in host cells, plate reader | activity score (inhibition), % at 5.01 µM | 22,000 compounds, 4.9% hits | AID 651903; in the data active = activity score above about 55%; inconclusive = no clear call, values can overlap the other calls;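 note: parasites and compound incubated about four days before reading; 0% = median of neutral control wells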
Active calls of the source: *; ? = inconclusive; / = no result given. This is one part of a sample in which hits are shown more often than they occur.

SMILES	INS-1E ATP HTS	A1 apoptosis 2	T cruzi intra
C[C@H](CO)N1C[C@H](C)[C@H](CN(C)Cc2ccc3c(c2)OCO3)Oc2ncc(-c3cccc(F)c3)cc2C1=O	-21	0	25
C[C@@H]1CN([C@@H](C)CO)C(=O)c2cc(NC(=O)Nc3ccc(C(F)(F)F)cc3)ccc2O[C@@H](C)CCCCO[C@@H]1CN(C)S(=O)(=O)c1ccc(F)cc1	/	1	/
C[C@@H]1CN([C@H](C)CO)C(=O)Cc2cc(NS(=O)(=O)c3ccccc3)ccc2O[C@@H]1CN(C)Cc1ccccc1	-4	-1	50
Cc1ccc(S(=O)(=O)N(C)C[C@@H]2Oc3c(NS(=O)(=O)c4ccc(Cl)cc4)cccc3C(=O)N([C@H](C)CO)C[C@H]2C)cc1	7	1	13
C[C@H](CO)N1C[C@H](C)[C@@H](CN(C)S(=O)(=O)c2ccc(Cl)cc2)Oc2ccc(NC(=O)Cc3cn(C)c4ccccc34)cc2CC1=O	/	1	/
C[C@H]1CN([C@@H](C)CO)C(=O)Cc2cc(NC(=O)Nc3cccc4ccccc34)ccc2O[C@H]1CN(C)Cc1ccc(C(=O)Nc2ccccc2N)cc1	-9	0	74*
C[C@@H]1CN([C@H](C)CO)C(=O)Cc2cc(NS(=O)(=O)c3ccc(F)cc3)ccc2O[C@@H]1CN(C)Cc1ccc(C(F)(F)F)cc1	-48	/	60*
C[C@H](CO)N1C[C@H](C)[C@@H](CN(C)Cc2ccc(-c3ccccc3)cc2)Oc2ccc(NS(=O)(=O)c3ccc(Cl)cc3)cc2C1=O	-16	/	22
C[C@H]1CN([C@@H](C)CO)C(=O)c2cc(NS(=O)(=O)c3cn(C)cn3)ccc2O[C@H]1CN(C)Cc1ccc2c(c1)OCO2	/	/	-12
COc1ccc(CN(C)C[C@H]2Oc3ccc(NC(=O)Nc4ccccc4)cc3CC(=O)N([C@H](C)CO)C[C@@H]2C)cc1	/	-1	/
C[C@H]1CN([C@@H](C)CO)C(=O)Cc2cc(N(C)C)ccc2O[C@@H]1CN(C)Cc1ccc(C(F)(F)F)cc1	2	1	74*
C[C@H](CO)N1C[C@H](C)[C@H](CN(C)Cc2ccc3c(c2)OCCO3)OCc2cn(nn2)CCCC1=O	/	/	-16
C[C@H](CO)N1C[C@H](C)[C@H](CN(C)C(=O)Nc2ccc(C(F)(F)F)cc2)Oc2c(NC(=O)c3nc4ccccc4s3)cccc2C1=O	-41	/	63*
C[C@@H]1CCCCO[C@H](CN(C)CC2CCCCC2)[C@@H](C)CN([C@H](C)CO)C(=O)c2cc(NC(=O)Nc3ccc(F)cc3)ccc2O1	-23	0	67*
C[C@@H]1CN([C@@H](C)CO)C(=O)c2cc(NS(=O)(=O)c3ccccc3)ccc2O[C@@H]1CN(C)Cc1ccc(Cl)c(Cl)c1	-29	-2	13
COc1cccc(-c2cnc3c(c2)C(=O)N([C@H](C)CO)C[C@H](C)[C@H](CN(C)C)O3)c1	/	1	76*
C[C@@H]1CN([C@H](C)CO)C(=O)Cc2cc(NC(=O)Nc3cccc4ccccc34)ccc2O[C@H]1CN(C)Cc1ccc(Oc2ccccc2)cc1	-10	/	57*
Cc1noc(C)c1NC(=O)Nc1cccc2c1O[C@@H](CN(C)C(=O)Nc1ccc(C(F)(F)F)cc1)[C@@H](C)CN([C@H](C)CO)C2=O	-4	0	8
C[C@H]1CN([C@@H](C)CO)C(=O)c2cccc(NC(=O)NC3CCCCC3)c2O[C@@H]1CN(C)Cc1ccc(Oc2ccccc2)cc1	-21	/	49
C[C@@H]1CN([C@@H](C)CO)C(=O)Cc2cc(NC(=O)Cc3ccccc3)ccc2O[C@@H]1CN(C)Cc1ccc(C(=O)Nc2ccccc2N)cc1	-14	0	77*
C[C@H]1CN([C@@H](C)CO)C(=O)Cc2cc(NC(=O)C3CCCCC3)ccc2O[C@H]1CN(C)Cc1ccc(Oc2ccccc2)cc1	-27	/	29
COc1ccc(NC(=O)Nc2ccc3c(c2)C(=O)N([C@H](C)CO)C[C@@H](C)[C@H](CN(C)Cc2ccc(C(=O)O)cc2)O3)cc1	12	1	-22
C[C@H](CO)N1C[C@H](C)[C@@H](CN(C)Cc2ccccc2)Oc2ccc(NC(=O)Nc3cccc4ccccc34)cc2CC1=O	/	0	/
C[C@H](CO)N1C[C@H](C)[C@@H](CN(C)Cc2ccc(C(F)(F)F)cc2)Oc2ccc(NC(=O)Nc3ccc(F)cc3)cc2C1=O	-62	0	12
CNC[C@H]1Oc2ccc(NS(=O)(=O)c3ccc(C)cc3)cc2CC(=O)N([C@@H](C)CO)C[C@@H]1C	0	/	-11
C[C@H](CO)N1C[C@H](C)[C@@H](CN(C)S(=O)(=O)c2ccc(Cl)cc2)Oc2c(NC(=O)Nc3ccc4c(c3)OCO4)cccc2C1=O	-1	/	27

Compound activity as filed in PubChem.
